# High-throughput results deposited in PubChem by several laboratories.
# UPR CHOP act – apoptotic UPR (CHOP) activation. CHO-CHOP luciferase reporter, luminescence; percent of tunicamycin response over DMSO baseline. activation, % at 10 µM. 0.34% of 330,000 active;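 active = at 10 µM dose, activation of 40% or more, normalized to positive control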
#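 Assay system: CHO cells with stable CHOP pathway luciferase reporter; Buffer or medium: F12 plus 10% serum; Times: 16-18 h cell attachment, then 6 h compound exposure, 37 °C; Signal: luciferase luminescence; Read-out basis: percent activation relative to tunicamycin control; Control set: tunicamycin high control, DMSO low control.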
# T cruzi repl – blocks replication of Trypanosoma cruzi. T. cruzi beta-gal in NIH3T3, luminescence, 90 h. inhibition, % (no concentration beside the values). 1.4% of 300,000 active. AID 1885;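 active = mean inhibition across valid replicates above about 55%, limit read from the data; inconclusive = mean below that limit but half or more replicates reach it; inactive = mean below it, under half of replicates reach it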;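 also: signal also drops with host cell toxicity which is not excluded here; higher percent means less beta-gal luminescence so fewer parasites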
#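 Assay system: NIH/3T3 fibroblasts plus reporter T. cruzi. Amount: NIH/3T3 cells, 5,000 per well. Buffer or medium: DMEM, 2% fetal bovine serum. Doses: compound pinned at 50 nL/well, DMSO. Schedule: ≥90 h infection period, 3 h prior cell attachment. Signal: luminescent β-galactosidase signal after 60 min lysis. Read-out: parasite load inhibition, %.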
# Dynein transport – dynein cargo transport inhibition. AID 1381. 0.47% of 220,000 active. 3617.4 mouse cells, GR-EGFP nuclear translocation imaging; test concentration mostly 20 µM; stimulated with dexamethasone, 1 µM; active compounds read low. z-score, hits read low;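 active = plate z-score of nuclear minus cytoplasmic receptor signal below a set negative limit, without overly bright fluorescence or cell loss, cut at about -3.5 in these data, passing the limit was not always enough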;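 also: z-score of nuclear minus cytoplasmic ring GR-EGFP intensity difference per well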
#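 Buffer or medium – tet-free medium with charcoal-stripped serum · Signal – automated 10x imaging of fixed Hoechst-stained cells · Also added – dexamethasone agonist, 1.0 µM final, for 30 min · Incubation – induction 48 h, compound 1 h, agonist 30 min · Read-out – GR-EGFP nuclear translocation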
# UPR XBP1 act – adaptive UPR (XBP1) activation; CHO-XBP1 luciferase reporter, IRE1-XBP1 UPR activation, luminescence; percent of tunicamycin response, DMSO as zero; 0.33% of 330,000 active; activation, % at 20 µM; AID 463104;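 active = versus positive control, 20 µM dose yields 30% or more activation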
#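 Signal: luciferase luminescence; Assay system: CHO-XBP1 luciferase reporter cells; Amount: one thousand reporter cells per well; Dosing: 20 µM single concentration, DMSO 1%; Benchmarks: high control tunicamycin 10 µg/mL final, low control DMSO vehicle only; Schedule: 6 h compound exposure at 37 °C, 5% CO2; Evaluation: percent activation relative to tunicamycin reference.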
# CHOP inh – inhibitors of CHOP induction in ER stress response; CHO-K1 CHOP-promoter luciferase, tunicamycin-induced, 15-18 h; inhibition, % at 10 µM; 3.8% of 220,000 active;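 active = compounds that reduced the stress-induced luciferase reporter signal by more than about 70% of percent inhibition, limit read from the data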
# Lmaj promast – reduces viability of Leishmania major promastigotes. AID 1063. 9% of 200,000 active. inhibition, % at 10 µM. resazurin fluorescence viability; in the data active = inhibition above about 50%;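 also: promastigotes grown with compound for 44 hours at 28 °C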
# A number is an active result; n = inactive; u = inconclusive; x = no result given. The full list was thinned out, with hits kept by preference.
SMILES,UPR CHOP act,T cruzi repl,Dynein transport,UPR XBP1 act,CHOP inh,Lmaj promast
O=C(CNC(=O)C1CCCCC1)NCc1ccco1,n,n,x,n,x,x
CCC(C)C(=O)Nc1nc(C)c(-c2csc(Nc3ccc(Cl)cc3)n2)s1 (configuration not stated),n,58,n,n,n,n
CCOc1ccc(C(=O)C(C)OC(=O)c2nc(Cl)ccc2Cl)cc1 (configuration not stated),n,n,x,n,x,x
CCC(c1nnnn1Cc1ccccc1)N(Cc1ccco1)Cc1cc2cc(OC)ccc2[nH]c1=O (configuration not stated),n,n,n,n,n,n
COc1ccccc1N1CCN(C(=S)Nc2ccc3nc(N4CCOCC4)cc(C)c3c2)CC1,n,n,n,n,n,53.3
Cc1ccc(/C(=N\O)c2oc3c(C)c4oc(=O)cc(C)c4cc3c2C)cc1,n,59,n,n,n,n
COc1ccc2[nH]c(=O)c(CN(Cc3ccc4c(c3)OCO4)C(C)=O)cc2c1,n,n,n,n,n,n
N#C/C(=N\Nc1ccc(Cl)cc1)C(=N)N1CCCCC1,n,n,n,n,n,73
CCOc1ccccc1N1CCN(CC(=O)NC(C)c2ccccc2)CC1 (configuration not stated),n,n,x,n,x,x
OCCNc1cc(Cl)ncn1,n,n,n,n,n,x
C=CCNC(=S)N1CCN(C2CCCCC2)CC1,n,n,n,n,n,x
CCOc1ccc(CN2CCN(CC(O)Cn3c4ccccc4c4ccccc43)CC2)cc1 (configuration not stated),n,n,n,n,108,96
CC(C)N1CCN(Cc2cc(F)ccc2-n2cccn2)CC1CCO (configuration not stated),n,n,n,n,n,n
C/C(CCC(C)C)=N\Nc1cc(C)c2ccccc2n1,n,n,n,n,n,67.2
COc1ccc(C(=O)NCCc2nnc3ccc(SCC(=O)N4CCCCC4)nn23)cc1,n,n,x,n,x,x
O=C(CCn1c(=O)oc2cc(Cl)ccc21)Nc1ccc(N2CCOCC2)cc1,n,n,x,n,x,x
c1ccc(Nc2nc(N3CCOCC3)nc(N3CCOCC3)n2)cc1,n,n,n,n,n,n
CCOc1ccc(S(=O)(=O)NCc2ccncc2)cc1,n,n,n,n,78,n
O=C(O)C(Cc1ccc(Cl)cc1)NS(=O)(=O)c1ccc(Cl)cc1 (configuration not stated),n,n,x,n,x,x
CCN1CCN(c2ccc(S(=O)(=O)N3CCCCC3)cc2NC(=O)c2cccc(OC(F)F)c2)CC1,n,n,x,n,x,x
O=C1c2ccccc2C(=O)N1CCc1ccccn1,n,n,n,n,n,n
Cc1ccc(C(=O)NCCn2c(N)c(C#N)c3nc4ccccc4nc32)cc1,n,n,n,n,n,n
NC(=S)Nc1cccc2cccnc12,n,n,n,n,n,89.3
CCOc1ccc(C(=O)N/N=C/c2cccc3cccnc23)cc1,n,n,n,n,n,98
CCCCN(Cc1ccccc1)c1ncnc2nc[nH]c12,n,n,n,n,75.0,n
